Assay results gathered from unrelated publications.
Each line is one published result; the experiments were not run side by side.
Read-out: cell growth or viability

`C[C@H]1[C@H](OC(=O)CCC(=O)O)O[C@@H]2O[C@@]3(C)CC[C@H]4[C@H](C)CC[C@@H]1[C@@]24OO3` gave an IC50 of 4600 nM (SH-SY5Y; resazurin).
The IC50 of `O=C(C=Cc1ccccc1)Nc1cc(-c2ccnc(N3CCC(O)CC3)c2)ccn1` is reported as 528 nM (HCC1937; MTT; 72 h).
`COc1cc2c3c(n(CCCNCCO)c(=O)c2cc1OC)-c1nc2c(cc1C3=O)OCO2` has an IC50 of 173 nM (SK-N-MC; MTS; 72 h).
`Nc1ccc(/C=C/C(=O)N2CCc3c(oc4c(-c5ccc(F)cc5)cc(-c5ccc(C(=O)N6CCOCC6)nn5)cc34)C2)cn1` gave an IC50 of 570 nM (Pan02; CCK-8; 72 h).
The IC50 of `C=C(F)C(=O)N1CCN(c2nc(OC[C@@H]3CCCN3C)nc3c2CCN(c2cccc4cccc(Cl)c24)C3)C[C@@H]1CC#N` is reported as 21.3 nM (Lu-99; ATP luminescence; 3D culture).
`Nc1ccc(/C=C/C(=O)NCc2cc3cc(-c4ccc(C(=O)N5CCC(F)(F)CC5)cc4)cc(-c4ccc(F)cc4)c3o2)cn1` gave an IC50 of 1640 nM (Pan02; CCK-8; 72 h).
With `OC(c1cc(C(F)(F)F)nc2c(C(F)(F)F)cccc12)C1CCCCN1` (stereo not drawn) the IC50 was 8000 nM (SH-SY5Y; resazurin).
`CC(C)(C)c1cnc(CSc2cnc(NC(=O)C3CCN(CCCCCSc4cccc5c4CN(C4CCC(=O)NC4=O)C5=O)CC3)s2)o1` (stereo not drawn) gave a viability of 13.4% (HuT78; trypan blue; 0.5 µM; 48 h).
For `COc1cc2c3c(n(CCCN4CCOCC4)c(=O)c2cc1OC)-c1nc2c(cc1C3=O)OCO2`, the IC50 was 698 nM (SK-N-MC; MTS; 72 h).
`C#Cc1nc(C2=C(C)C(OC(=O)C(C)(C)C)/C(=N\OC(=O)C(C)(C)C)C2)cs1` (stereo not drawn) has a CC50 of 73 nM (HT-1080).
`C=CC(=O)NC1CCN(c2ncc3ncnc(Nc4ccc(Oc5ccc6c(c5)ncn6C)c(C)c4)c3n2)CC1` gave an EC50 of 34.9 nM (SNU668).
`COc1cc(NC(C)CCCN)c2ncccc2c1` (stereo not drawn) gave an IC50 of over 50000 nM (SH-SY5Y; resazurin).
`CC(C)(C)c1cnc(CSc2cnc(NC(=O)C3CCN(CCCCCCCCSc4cccc5c4CN(C4CCC(=O)NC4=O)C5=O)CC3)s2)o1` (stereo not drawn) has a viability of 10.5% (HuT78; trypan blue; 1 µM; 48 h).
With `O=C1C(O)=C([C@H]2CC[C@H](c3ccc(Cl)cc3)CC2)C(=O)c2ccccc21` the IC50 was over 50000 nM (SH-SY5Y; resazurin).
The IC50 of `CC1(C)CCC(CN2CCN(c3ccc(C(=O)NS(=O)(=O)c4ccc(NCC5CCOCC5)c([N+](=O)[O-])c4)c(Oc4cnc5[nH]ccc5c4)c3)CC2)=C(c2ccc(Cl)cc2)C1` is reported as 7460 nM (MM.1R; ATP luminescence; 48 h).
